Laboratory results taken from ChEMBL document CHEMBL1126276, “Synthesis and antimalarial properties of 1-imino derivatives of 7-chloro-3-substituted-3,4-dihydro-1,9(2H,10H)-acridinediones and related structures” (J Med Chem, 1992).

Legend:
Type in all cases: functional
Plasmodium berghei [1] = assay: Antimalarial activity Plasmodium berghei infected mice (Mus musculus) after 640 mg/kg subcutaneous dose
Method in brief: (§1)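 […] in mice infected with a normal drug-sensitive P. berghei strain. Compound dissolved or suspended in sesame or peanut oil, given as a single subcutaneous dose 72 h postinfection.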

Plasmodium berghei [2] = assay: Antimalarial activity in Plasmodium berghei infected mice (Mus musculus) after subcutaneous 320 mg/kg dose
Method in brief: (§2)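 Normal drug-sensitive P. berghei strain in mice. Compound dissolved or suspended in sesame or peanut oil, given parenterally as a single subcutaneous dose 72 h postinfection.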

Plasmodium berghei [3] = assay: Antimalarial activity in Plasmodium berghei infected mice (Mus musculus) after subcutaneous 640 mg/kg dose; method in brief: as §2
Plasmodium berghei [4] = assay: Antimalarial activity in Plasmodium berghei infected mice (Mus musculus) after 20 mg/kg subcutaneous dose; method in brief: as §1
Plasmodium berghei [5] = assay: Antimalarial activity in Plasmodium berghei infected mice (Mus musculus) after 160 mg/kg subcutaneous dose; method in brief: as §1
Plasmodium berghei [6] = assay: (§3) Antimalarial activity in Plasmodium berghei infected mice (Mus musculus) after 40 mg/kg subcutaneous dose; method in brief: as §1
Plasmodium berghei [7] = assay: Antimalarial activity in Plasmodium berghei infected mice (Mus musculus) after subcutaneous 160 mg/kg dose; method in brief: as §2
Plasmodium berghei [8] = assay: (§4) Antimalarial activity in Plasmodium berghei infected mice (Mus musculus) after 80 mg/kg subcutaneous dose; method in brief: as §1
Plasmodium berghei [9] = assay: as §4; method in brief: as §2; remark: listed apart in the source
Plasmodium berghei [10] = assay: as §3; method in brief: as §2; remark: listed apart in the source

| SMILES | Delta mean survival time (Plasmodium berghei [1]) | No. of cured mice (Plasmodium berghei [2]) | No. of cured mice (Plasmodium berghei [3]) | Delta mean survival time (Plasmodium berghei [4]) | Delta mean survival time (Plasmodium berghei [5]) | Delta mean survival time (Plasmodium berghei [6]) | No. of cured mice (Plasmodium berghei [7]) | Delta mean survival time (Plasmodium berghei [8]) | No. of cured mice (Plasmodium berghei [9]) | No. of cured mice (Plasmodium berghei [10]) |
| --- | --- | --- | --- | --- | --- | --- | --- | --- | --- | --- |
| CN(C)CCC/N=C1\CC(c2ccc(C3CCCCC3)cc2)Cc2nc3ccc(Cl)cc3c(O)c21 (configuration not stated) | 9.6 | 5 | 3 | 2.8 | 10.3 | 7 | 2 | 7.2 | – | – |
| CN(C)CCC/N=C1\CC(c2cccc(C(F)(F)F)c2)Cc2nc3ccc(Cl)cc3c(O)c21 (configuration not stated) | – | 5 | 5 | – | – | 6.6 | 5 | 14.6 | 1 | – |
| O=C1CC(c2ccc([N+](=O)[O-])cc2)Cc2nc3ccc(Cl)cc3c(O)c21 (configuration not stated) | 13.3 | – | 2 | – | 4.6 | 0.8 | – | – | – | – |
| COc1ccccc1C1C/C(=N\CCCN(C)C)c2c(nc3ccc(Cl)cc3c2O)C1 (configuration not stated) | 6.4 | – | 2 | – | 6.7 | 1.7 | – | – | – | – |
| CCCCN(CCCC)CC/N=C1\CC(c2cccc(C(F)(F)F)c2)Cc2c1c(=O)c1cc(Cl)ccc1n2O (configuration not stated) | – | 5 | 5 | 5.4 | 11.6 | 9.6 | 3 | 7 | – | 1 |
| O=c1c2c(n(O)c3ccc(Cl)cc13)CC(c1cccc(C(F)(F)F)c1)C/C2=N\CCCN1CCCC1 (configuration not stated) | 25.6 | 5 | 4 | – | 9.6 | 6.2 | 3 | 6 | – | – |
| CCN(CC)CC/N=C1\CC(c2ccc(C(F)(F)F)cc2)Cc2nc3ccc(Cl)cc3c(O)c21 (configuration not stated) | – | – | 5 | – | – | 17.6 | 5 | – | – | 3 |
| CCN(CC)CCC/N=C1\CC(c2ccc(Cl)c(Cl)c2)Cc2c1c(=O)c1cc(Cl)ccc1n2O (configuration not stated) | – | 5 | 5 | 5.8 | 12.7 | 3.5 | 4 | 11.7 | 2 | – |
| O=C1CC(c2ccc(C(F)(F)F)cc2)Cc2nc3ccc([N+](=O)[O-])cc3c(O)c21 (configuration not stated) | 6.9 | – | 1 | 0.7 | 2.8 | 4.1 | – | – | – | – |
| CC1C(=O)c2c(nc3ccc(Cl)cc3c2O)CC1c1ccc(C(F)(F)F)cc1 (configuration not stated) | 8.8 | 5 | 4 | 3.9 | 12.8 | 5.7 | 2 | 7.5 | – | – |
| CCN(CCO)CCC/N=C1\CC(c2ccc(Cl)c(Cl)c2)Cc2c1c(=O)c1cc(Cl)ccc1n2O (configuration not stated) | – | 5 | 5 | – | 10.1 | 8.6 | 3 | 9.6 | 1 | – |
| O=C1c2c(nc3ccc(Cl)cc3c2O)CCC1c1ccccc1 (configuration not stated) | 0 | – | – | – | 0 | 0.2 | – | 0 | – | – |
| CN(C)CCC/N=C1/c2c([nH]c3ccc(Cl)cc3c2=O)CC(c2ccc(Cl)c(Cl)c2)C1c1ccccc1 (configuration not stated) | – | 5 | 5 | 3.1 | 12.2 | 7.7 | 2 | 14.2 | 1 | – |
| CCCCNCCC/N=C1\CC(c2ccc(Cl)c(Cl)c2)Cc2c1c(=O)c1cc(Cl)ccc1n2O (configuration not stated) | – | 5 | 5 | 4.4 | 10.6 | 9.4 | 4 | 9.1 | 1 | – |
| O=C1CC(c2ccccc2C(F)(F)F)Cc2c1c(=O)c1cc(Cl)ccc1n2O (configuration not stated) | 8.3 | – | – | 0.6 | 4.5 | 2.7 | – | – | – | – |
| CCCCNC(CC)C/N=C1\CC(c2cccc(C(F)(F)F)c2)Cc2c1c(=O)c1cc(Cl)ccc1n2O (configuration not stated) | – | 5 | 5 | 5.6 | – | 6.8 | 5 | 10.9 | 1 | – |
| CN(C)CCC/N=C1\CC(c2ccccc2C(F)(F)F)Cc2c1c(=O)c1cc(Cl)ccc1n2O (configuration not stated) | – | 5 | 5 | – | 8 | 5.8 | 4 | 7.5 | 1 | – |
